According to ChEMBL document CHEMBL3763093, “The molecular structure of thio-ether fatty acids influences PPAR-dependent regulation of lipid metabolism” (Bioorg Med Chem, 2016):
Calls of active or inactive are those of the source. The calls are words filed in the database; no cut-off is given here.

Columns and labels:
[1] = Effect on fatty acid composition in human myotubes assessed as intracellular dTTA level at 30 uM after 96 hrs; format: functional
Summary of the method: (§1)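 Differentiated human myotubes (7 days) treated 96 h with 10 or 30 μM compound or DMSO 0.1% (two controls). Cells washed, harvested, lipids extracted and methylated (methanol, sulfuric acid, 90 °C, 1 h); FA methyl esters quantified by GC with C21:0 internal standard, peaks confirmed by standards and GC/MS; values as mol % of intracellular fatty acids.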

[2] = Effect on fatty acid composition in human myotubes assessed as change in intracellular SFA level at 30 uM after 96 hrs relative to DMSO control; format: functional; summary of the method: as §1
[3] = Effect on fatty acid composition in human myotubes assessed as change in intracellular MUFA level at 10 uM after 96 hrs relative to DMSO control; format: functional; summary of the method: as §1
[4] = Effect on fatty acid composition in human myotubes assessed as intracellular MUFA level at 30 uM after 96 hrs (Rvb= 41.04%); format: functional; summary of the method: as §1
[5] = target: T1, Peroxisome proliferator-activated receptor (Homo sapiens) (UniProt P37231+Q07869+Q03181); assay: Agonist activity at PPAR in human myotubes assessed as ANGPTL4 mRNA expression at 30 uM after 96 hrs by qPCR analysis relative to control
Summary of the method: (§2)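 Myotubes from satellite cells of abdominal muscle biopsies of healthy donors, differentiated 7 days, then exposed 96 h to test lipids (30 μM) vs DMSO 0.1%. Total RNA isolated (RIN ≥7), reverse transcribed, real-time PCR with gene-specific primers; expression expressed relative to DMSO control.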

[6] = target: T1, Peroxisome proliferator-activated receptor (Homo sapiens); assay: Agonist activity at PPAR in human myotubes assessed as CPT1A mRNA expression at 30 uM after 96 hrs by qPCR analysis relative to control; summary of the method: as §2
[7] = Effect on fatty acid composition in human myotubes assessed as intracellular SFA level at 10 uM after 96 hrs (Rvb= 36.16%); format: functional; summary of the method: as §1
[8] = Effect on total fatty acid level in human myotubes assessed as per mg of protein at 10 to 30 uM; format: ADME
[9] = Effect on fatty acid composition in human myotubes assessed as intracellular dTTA level at 10 uM after 96 hrs; format: functional; summary of the method: as §1
[10] = Effect on fatty acid composition in human myotubes assessed as change in intracellular SFA level at 10 uM after 96 hrs relative to DMSO control; format: functional; summary of the method: as §1
[11] = Effect on fatty acid composition in human myotubes assessed as intracellular TTA level at 10 uM after 96 hrs; format: functional; summary of the method: as §1
[12] = Effect on fatty acid composition in human myotubes assessed as intracellular SFA level at 30 uM after 96 hrs (Rvb= 36.16%); format: functional; summary of the method: as §1
[13] = Effect on fatty acid composition in human myotubes assessed as intracellular PUFA n-9 level at 30 uM after 96 hrs (Rvb= 1.78%); format: functional; summary of the method: as §1
[14] = target: T1, Peroxisome proliferator-activated receptor (Homo sapiens); assay: Agonist activity at PPAR in human myotubes assessed as FABP3 mRNA expression at 30 uM after 96 hrs by qPCR analysis relative to control; summary of the method: as §2
Homo sapiens [15] = organism: Homo sapiens; assay: Effect on intracellular [14C]oleic acid uptake in human myotubes at 10 to 30 uM preincubated for 96 hrs followed by substrate addition incubated for 4 hrs by liquid scintillation analysis; format: functional, cell-based
Summary of the method: (§3)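 Myotubes differentiated 7 days were pretreated 96 h with 10 or 30 μM compound, 10 nM GW501516 or DMSO 0.1%, then given [1-14C]oleic acid (0.5 μCi/mL, 100 μM) in DPBS with HEPES 10 mM and L-carnitine 1 mM, 4 h at 37 °C. Trapped CO2 and cell-associated label counted by scintillation; uptake = CO2 + CA; Bradford protein; % of DMSO basal; n = 8–15.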

[16] = Effect on fatty acid composition in human myotubes assessed as change in intracellular MUFA level at 30 uM after 96 hrs relative to DMSO control; format: functional; summary of the method: as §1
Homo sapiens [17] = organism: Homo sapiens; assay: Induction of fatty acid oxidation in human myotubes using [14C]oleic acid as substrate preincubated for 96 hrs followed by substrate addition incubated for 4 hrs by liquid scintillation analysis; format: functional; summary of the method: as §3
[18] = Effect on fatty acid composition in human myotubes assessed as intracellular PUFA n-3 level at 30 uM after 96 hrs (Rvb= […]); format: functional; summary of the method: as §1
[19] = Effect on fatty acid composition in human myotubes assessed as intracellular PUFA n-9 level at 10 uM after 96 hrs (Rvb= 1.78%); format: functional; summary of the method: as §1
[20] = Effect on fatty acid composition in human myotubes assessed as intracellular PUFA n-3 level at 10 uM after 96 hrs (Rvb= 7.47%); format: functional; summary of the method: as §1
[21] = Effect on fatty acid composition in human myotubes assessed as intracellular MUFA level at 10 uM after 96 hrs (Rvb= 41.04%); format: functional; summary of the method: as §1
[22] = Effect on fatty acid composition in human myotubes assessed as intracellular PUFA n-6 level at 30 uM after 96 hrs (Rvb= 13.41%); format: functional; summary of the method: as §1
[23] = Effect on fatty acid composition in human myotubes assessed as intracellular TTA level at 30 uM after 96 hrs; format: functional; summary of the method: as §1
[24] = target: T1, Peroxisome proliferator-activated receptor (Homo sapiens); assay: Agonist activity at PPAR in human myotubes assessed as CD36 mRNA expression at 30 uM after 96 hrs by qPCR analysis relative to control; summary of the method: as §2
[25] = Effect on protein level in human myotubes at 10 to 30 uM; format: ADME
[26] = Effect on fatty acid composition in human myotubes assessed as intracellular PUFA n-6 level at 10 uM after 96 hrs (Rvb= 13.41%); format: functional; summary of the method: as §1
[27] = Induction of fatty acid oxidation in human myotubes using [14C]oleic acid as substrate at 30 uM preincubated for 96 hrs followed by substrate addition incubated for 4 hrs by liquid scintillation analysis relative to control; format: functional; summary of the method: as §3
[28] = Effect on fatty acid composition in human myotubes assessed as intracellular SFA level at 10 uM after 96 hrs (Rvb= 31.41%); format: functional; summary of the method: as §1
[29] = Effect on fatty acid composition in human myotubes assessed as intracellular SFA level at 30 uM after 96 hrs (Rvb= 31.41%); format: functional; summary of the method: as §1
[30] = Effect on fatty acid composition in human myotubes assessed as intracellular PUFA n-6 level at 10 uM after 96 hrs (Rvb= 11.46%); format: functional; summary of the method: as §1
[31] = Effect on fatty acid composition in human myotubes assessed as intracellular PUFA n-9 level at 10 uM after 96 hrs (Rvb= 1.89%); format: functional; summary of the method: as §1
[32] = Effect on fatty acid composition in human myotubes assessed as intracellular tTTA level at 10 uM after 96 hrs; format: functional; summary of the method: as §1
[33] = Effect on fatty acid composition in human myotubes assessed as intracellular MUFA level at 10 uM after 96 hrs (Rvb= 49.95%); format: functional; summary of the method: as §1
[34] = Effect on fatty acid composition in human myotubes assessed as intracellular PUFA n-6 level at 30 uM after 96 hrs (Rvb= 11.46%); format: functional; summary of the method: as §1
[35] = Effect on fatty acid composition in human myotubes assessed as intracellular tTTA level at 30 uM after 96 hrs; format: functional; summary of the method: as §1
[36] = Effect on fatty acid composition in human myotubes assessed as intracellular MUFA level at 30 uM after 96 hrs (Rvb= 49.95%); format: functional; summary of the method: as §1
[37] = Effect on fatty acid composition in human myotubes assessed as intracellular PUFA n-9 level at 30 uM after 96 hrs (Rvb= 1.89%); format: functional; summary of the method: as §1
[38] = Effect on fatty acid composition in human myotubes assessed as intracellular PUFA n-3 level at 30 uM after 96 hrs (Rvb= 5.16%); format: functional; summary of the method: as §1
[39] = Effect on fatty acid composition in human myotubes assessed as intracellular PUFA n-3 level at 10 uM after 96 hrs (Rvb= 5.16%); format: functional; summary of the method: as §1

Row | Structure (SMILES) | Activity [2] | Activity [3] | fold change (FC) [5] | fold change (FC) [6] | Activity [8] | Activity [10] | Activity [11] | Activity [14] | Activity (Homo sapiens [15]) | Activity [16] | Activity (Homo sapiens [17]) | Activity [23] | Activity [24] | Activity [25] | further results
1 | CCCCCCCCCCCCCCSCC(=O)O [TETRADECYLTHIOACETIC ACID] | -49.4% | -14.6% | < 20 | 5 | Non-toxic | -27.2% | 13.02 mol% | Active | inactive | -30.8% | Dose-dependent effect | 31.81 mol% | Active | Non-toxic | Activity [1]: 1.28 mol%; Activity [4]: 28.44 mol%; Activity [7]: 26.24 mol%; Activity [9]: 1.11 mol%; Activity [12]: 18.25 mol%; Activity [13]: 1.73 mol%; Activity [18]: 6.62 mol%; Activity [19]: 2.2 mol%; Activity [20]: 7.86 mol%; Activity [21]: 35.09 mol%; Activity [22]: 11.78 mol%; Activity [26]: 14.34 mol%; fold change (FC) [27]: 3
2 | CCCCCCC#CCCCCCCSCC(=O)OC[C@@H](O)COP(=O)([O-])OCC[N+](C)(C)C | 4.5% | -21.3% | 25 | < 7 | Non-toxic | 0.7% | 0.43 mol% | Active | inactive | -13.1% | Dose-dependent effect | 1.02 mol% | Active | Non-toxic | Activity [28]: 32.02 mol%; Activity [29]: 33.52 mol%; Activity [30]: 12.4 mol%; Activity [31]: 1.48 mol%; Activity [32]: 2.16 mol%; Activity [33]: 46.19 mol%; Activity [34]: 13.42 mol%; Activity [35]: 4.15 mol%; Activity [36]: 40.64 mol%; Activity [37]: 1.41 mol%; Activity [38]: 5.68 mol%; Activity [39]: 5.18 mol%
